Source: PMC5589077 (ACS chemical neuroscience, 2015)
Several values for one entry are separate records, joined by “and”; a condition that tells them apart may be missing. Equal entries are not always repeated. Where two headings read alike, the source gives them in different places.

How the values were obtained:
[1] = 62 receptor/enzyme screen; format: binding; details: 10 μM
Summary of the method: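 Profiling in a 62-target radioligand and enzyme panel. Test compound was run at 100 nM and 10 000 nM, in duplicate. The work was done by a contractor to the NIDA Addiction Treatment Discovery Program.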

ICR mice [2] = experiment: conditioned place preference; format: in vivo, mouse
Summary of the method: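 Test compound given s.c. 15 min before conditioning, in an unbiased three-chamber CPP. Male ICR mice, 8–10 weeks old, n = 8 per group. Baseline day 1: 5 min habituation, 15 min test. Then 3 days of twice-daily 20 min sessions, ≥5 h apart; test on day 5. Score: drug-paired-side time after minus before conditioning; mean ± SEM, p < 0.05 versus vehicle.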

ICR mice [3] = experiment: blockade of nicotine-induced CPP; format: in vivo, mouse; details: 15 min before nicotine 0.5 mg/kg s.c.
Summary of the method: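 Male ICR mice, 8–10 weeks old, n = 8 per group, in an unbiased three-chamber CPP. Day 1: 5 min habituation, then a 15 min baseline, with the paired side randomised. Days 2–4: two 20 min sessions daily, ≥5 h apart, nicotine 0.5 mg/kg s.c. (saline, free base) versus saline. Test compound or vehicle s.c. 15 min before nicotine. Day 5 retest.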

DAD4 = DAD4 (Homo sapiens, UniProt P21917); experiment: off-target radioligand binding assay; details: 10 μM
Chain of DAD4 (P21917 whole entry): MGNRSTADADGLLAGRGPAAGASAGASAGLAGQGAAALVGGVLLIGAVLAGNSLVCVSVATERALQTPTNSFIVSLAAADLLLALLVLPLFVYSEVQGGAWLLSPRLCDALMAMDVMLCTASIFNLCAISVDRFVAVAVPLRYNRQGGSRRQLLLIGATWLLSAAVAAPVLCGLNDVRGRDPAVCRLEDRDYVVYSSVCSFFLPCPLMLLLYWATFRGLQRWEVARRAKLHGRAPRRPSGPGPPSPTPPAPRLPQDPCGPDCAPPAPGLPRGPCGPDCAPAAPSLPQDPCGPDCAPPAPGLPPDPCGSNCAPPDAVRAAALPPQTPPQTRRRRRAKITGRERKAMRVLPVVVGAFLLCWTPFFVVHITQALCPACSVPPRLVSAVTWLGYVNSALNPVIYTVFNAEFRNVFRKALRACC

nAChRs = details: cited from earlier work; for Ki: read-out: Ki for inhibition of [3H]epibatidine binding to nAChRs
κ opioid receptor = κ opioid receptor (Homo sapiens, UniProt P41145); experiment: off-target radioligand binding assay; details: 10 μM
α4β2-nAChR = details: cited from earlier work
mouse [4] = details: cited from earlier work
rat α3β4-nAChR = rat α3β4-nAChR (Rattus norvegicus, UniProt P04757+P12392); format: cell-based; details: for antagonism (% of EC50 ACh remaining) α3β4: 100 μM compound, ACh 200 μM; for IC50: read-out: antagonism, IC50 α3β4, vs EC50 ACh 200 μM
Chain of rat α3β4-nAChR (P12392 21-495): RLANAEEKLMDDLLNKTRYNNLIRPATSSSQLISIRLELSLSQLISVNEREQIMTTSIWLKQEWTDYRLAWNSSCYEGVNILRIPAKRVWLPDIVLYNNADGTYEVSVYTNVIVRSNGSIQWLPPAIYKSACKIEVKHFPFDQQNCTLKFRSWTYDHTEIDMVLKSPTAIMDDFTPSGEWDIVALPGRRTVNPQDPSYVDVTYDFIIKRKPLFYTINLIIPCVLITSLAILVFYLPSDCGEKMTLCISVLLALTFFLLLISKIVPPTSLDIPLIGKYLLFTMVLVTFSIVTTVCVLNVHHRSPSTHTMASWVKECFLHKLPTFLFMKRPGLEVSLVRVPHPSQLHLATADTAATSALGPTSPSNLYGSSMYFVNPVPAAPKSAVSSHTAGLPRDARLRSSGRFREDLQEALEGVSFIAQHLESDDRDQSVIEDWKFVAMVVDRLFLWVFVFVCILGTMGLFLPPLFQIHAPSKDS
Chain of rat α3β4-nAChR (P04757 26-499): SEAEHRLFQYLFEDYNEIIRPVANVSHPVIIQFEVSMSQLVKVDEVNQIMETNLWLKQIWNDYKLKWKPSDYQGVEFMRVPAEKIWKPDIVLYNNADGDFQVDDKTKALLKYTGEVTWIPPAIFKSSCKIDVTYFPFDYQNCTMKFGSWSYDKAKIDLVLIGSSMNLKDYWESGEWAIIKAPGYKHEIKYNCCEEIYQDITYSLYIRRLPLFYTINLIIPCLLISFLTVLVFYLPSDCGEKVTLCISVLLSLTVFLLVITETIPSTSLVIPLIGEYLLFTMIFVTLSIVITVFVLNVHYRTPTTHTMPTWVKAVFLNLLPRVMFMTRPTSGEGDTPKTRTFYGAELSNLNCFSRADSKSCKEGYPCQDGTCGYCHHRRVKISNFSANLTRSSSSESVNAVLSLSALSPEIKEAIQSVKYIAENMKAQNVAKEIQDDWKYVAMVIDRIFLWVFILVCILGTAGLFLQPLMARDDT

DAD1 = DAD1 (Homo sapiens, UniProt P21728); experiment: off-target radioligand binding assay; details: 10 μM
NET = NET (Homo sapiens, UniProt P23975); experiment: off-target radioligand binding assay; details: 10 μM
Summary of the method: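 Inhibition of specific [125I]RTI-55 binding to the norepinephrine transporter, with test compound at 10 μM. The screen was run by a NIDA drug-discovery program contractor.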

rat α7-nAChR = rat α7-nAChR (Rattus norvegicus, UniProt Q05941); format: cell-based; details: for antagonism (% of EC50 ACh remaining) α7: 100 μM compound, ACh 300 μM; for IC50: read-out: antagonism, IC50 α7, vs EC50 ACh 300 μM
Chain of rat α7-nAChR (Q05941 23-502): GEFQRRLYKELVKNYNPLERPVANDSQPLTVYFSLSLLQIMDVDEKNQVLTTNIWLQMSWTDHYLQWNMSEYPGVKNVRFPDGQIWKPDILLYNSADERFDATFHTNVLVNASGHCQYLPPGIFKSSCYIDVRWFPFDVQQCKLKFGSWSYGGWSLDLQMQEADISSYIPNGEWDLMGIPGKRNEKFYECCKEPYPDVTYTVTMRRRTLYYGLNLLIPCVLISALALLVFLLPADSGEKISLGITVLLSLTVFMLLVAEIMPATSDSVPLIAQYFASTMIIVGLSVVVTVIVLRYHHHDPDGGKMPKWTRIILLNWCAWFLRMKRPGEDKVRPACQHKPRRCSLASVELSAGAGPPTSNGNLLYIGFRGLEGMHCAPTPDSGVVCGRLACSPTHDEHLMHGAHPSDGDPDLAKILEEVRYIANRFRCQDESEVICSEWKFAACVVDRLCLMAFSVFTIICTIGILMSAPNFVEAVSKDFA

5HT2A = 5HT2A (Homo sapiens, UniProt P28223); experiment: off-target radioligand binding assay; details: 10 μM
α6β2*-nAChR in α5KO = α6β2*-nAChR in α5KO (Mus musculus, UniProt Q9ERK7+Q9R0W9); format: cell-based; details: for max (% nic) dopamine release, α6β2 in α5KO: 10 μM (+) PHT or 100 μM (−) PHT compared to 10 μM nic response; for EC50: read-out: EC50 dopamine release, α6β2 in α5KO, α5KO mice
Chain of α6β2*-nAChR in α5KO (Q9R0W9 26-494): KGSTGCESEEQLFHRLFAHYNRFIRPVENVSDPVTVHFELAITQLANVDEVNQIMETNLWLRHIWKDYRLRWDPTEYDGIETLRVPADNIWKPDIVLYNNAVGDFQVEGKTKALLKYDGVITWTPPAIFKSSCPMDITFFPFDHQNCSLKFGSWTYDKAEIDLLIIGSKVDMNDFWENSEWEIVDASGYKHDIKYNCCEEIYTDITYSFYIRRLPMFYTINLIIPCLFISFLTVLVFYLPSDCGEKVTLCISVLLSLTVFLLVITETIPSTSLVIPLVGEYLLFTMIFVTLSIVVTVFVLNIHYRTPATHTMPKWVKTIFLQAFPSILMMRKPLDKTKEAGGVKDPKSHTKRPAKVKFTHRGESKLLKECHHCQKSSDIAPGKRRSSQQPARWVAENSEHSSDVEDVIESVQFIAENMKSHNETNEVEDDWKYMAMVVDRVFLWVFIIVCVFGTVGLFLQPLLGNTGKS
Chain of α6β2*-nAChR in α5KO (Q9ERK7 26-501): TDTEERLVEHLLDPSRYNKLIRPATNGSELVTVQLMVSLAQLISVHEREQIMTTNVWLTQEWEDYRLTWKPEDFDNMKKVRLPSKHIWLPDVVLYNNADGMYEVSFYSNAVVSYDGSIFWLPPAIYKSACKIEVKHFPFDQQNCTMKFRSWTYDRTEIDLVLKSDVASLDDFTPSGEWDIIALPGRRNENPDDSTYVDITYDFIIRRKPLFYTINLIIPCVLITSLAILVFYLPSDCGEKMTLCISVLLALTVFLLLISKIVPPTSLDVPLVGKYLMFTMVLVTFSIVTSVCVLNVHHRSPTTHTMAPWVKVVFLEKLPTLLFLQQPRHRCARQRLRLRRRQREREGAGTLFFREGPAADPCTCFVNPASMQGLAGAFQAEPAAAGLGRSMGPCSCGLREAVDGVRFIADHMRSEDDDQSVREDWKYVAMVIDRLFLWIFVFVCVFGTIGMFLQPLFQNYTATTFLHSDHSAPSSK

δ opioid receptor = δ opioid receptor (Homo sapiens, UniProt P41143); experiment: off-target radioligand binding assay; details: 10 μM
α4β2*-nAChR [5] = format: cell-based, mouse; details: for max (% nic) dopamine release, res α4β2: 10 μM (+) PHT or 100 μM (−) PHT compared to 10 μM nic response
Chain of α4β2*-nAChR (Q9ERK7 26-501): as above
Chain of α4β2*-nAChR (O70174 31-629, further chain): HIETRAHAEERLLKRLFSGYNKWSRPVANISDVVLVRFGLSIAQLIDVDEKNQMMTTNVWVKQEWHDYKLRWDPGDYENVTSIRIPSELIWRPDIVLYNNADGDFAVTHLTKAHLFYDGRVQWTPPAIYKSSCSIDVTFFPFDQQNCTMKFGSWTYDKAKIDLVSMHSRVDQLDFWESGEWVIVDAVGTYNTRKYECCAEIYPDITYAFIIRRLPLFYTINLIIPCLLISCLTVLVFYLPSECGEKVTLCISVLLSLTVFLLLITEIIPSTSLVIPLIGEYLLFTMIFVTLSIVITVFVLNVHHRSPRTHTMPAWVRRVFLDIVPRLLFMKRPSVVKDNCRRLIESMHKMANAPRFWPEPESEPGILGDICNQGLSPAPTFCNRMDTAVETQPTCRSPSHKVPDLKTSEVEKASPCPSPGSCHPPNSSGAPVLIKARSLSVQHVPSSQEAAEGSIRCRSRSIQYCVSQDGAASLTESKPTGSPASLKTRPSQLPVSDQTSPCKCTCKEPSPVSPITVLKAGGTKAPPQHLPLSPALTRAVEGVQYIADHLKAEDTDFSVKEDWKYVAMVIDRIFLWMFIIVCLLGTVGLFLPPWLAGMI

α6β2*-nAChR [6] = target: T1, α6β2*-nAChR (Mus musculus, UniProt Q9ERK7+Q9R0W9); details: read-out: binding Ki, α6β2; [125I]epibatidine; striatum and olfactory tubercle membranes from α4KO mice
T1 sequence (Q9ERK7 26-501): as the sequence (Q9ERK7 26-501) above
T1 sequence (Q9R0W9 26-494): as the sequence (Q9R0W9 26-494) above

DAD2 = DAD2 (Homo sapiens, UniProt P14416); experiment: off-target radioligand binding assay; details: 10 μM
mouse [7] = details: cited from earlier work; for activity in tail-flick test given intrathecally: intrathecally 10 μg/mouse
DAT = DAT (Homo sapiens, UniProt Q01959); experiment: off-target radioligand binding assay; details: 10 μM
mouse [8] = details: cited from earlier work; remark: listed apart in the source
μ opioid receptor = μ opioid receptor (Homo sapiens, UniProt P35372); experiment: off-target radioligand binding assay; details: 10 μM
Chain of μ opioid receptor (P35372 whole entry): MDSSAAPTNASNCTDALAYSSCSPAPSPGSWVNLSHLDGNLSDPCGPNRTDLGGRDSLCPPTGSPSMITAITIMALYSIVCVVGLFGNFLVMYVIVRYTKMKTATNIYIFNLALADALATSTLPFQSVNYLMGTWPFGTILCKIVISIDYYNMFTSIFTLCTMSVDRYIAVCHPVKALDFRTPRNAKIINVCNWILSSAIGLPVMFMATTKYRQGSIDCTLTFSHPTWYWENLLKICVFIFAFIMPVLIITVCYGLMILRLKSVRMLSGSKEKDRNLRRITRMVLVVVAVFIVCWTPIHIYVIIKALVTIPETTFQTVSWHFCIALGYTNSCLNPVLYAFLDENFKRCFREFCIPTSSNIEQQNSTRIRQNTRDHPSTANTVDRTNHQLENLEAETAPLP

rat α4β2-nAChR = rat α4β2-nAChR (Rattus norvegicus, UniProt P09483+P12390); format: cell-based; details: for antagonism (% of EC50 ACh remaining) α4β2: 100 μM compound, ACh 70 μM; for IC50: read-out: antagonism, IC50 α4β2, vs EC50 ACh 70 μM
Chain of rat α4β2-nAChR (P12390 25-500): as the sequence (Q9ERK7 26-501) above, with T350A, M371V, Q379R, A383T, L387P, M391V, I449V, S468P counted along it
Chain of rat α4β2-nAChR (P09483 31-630): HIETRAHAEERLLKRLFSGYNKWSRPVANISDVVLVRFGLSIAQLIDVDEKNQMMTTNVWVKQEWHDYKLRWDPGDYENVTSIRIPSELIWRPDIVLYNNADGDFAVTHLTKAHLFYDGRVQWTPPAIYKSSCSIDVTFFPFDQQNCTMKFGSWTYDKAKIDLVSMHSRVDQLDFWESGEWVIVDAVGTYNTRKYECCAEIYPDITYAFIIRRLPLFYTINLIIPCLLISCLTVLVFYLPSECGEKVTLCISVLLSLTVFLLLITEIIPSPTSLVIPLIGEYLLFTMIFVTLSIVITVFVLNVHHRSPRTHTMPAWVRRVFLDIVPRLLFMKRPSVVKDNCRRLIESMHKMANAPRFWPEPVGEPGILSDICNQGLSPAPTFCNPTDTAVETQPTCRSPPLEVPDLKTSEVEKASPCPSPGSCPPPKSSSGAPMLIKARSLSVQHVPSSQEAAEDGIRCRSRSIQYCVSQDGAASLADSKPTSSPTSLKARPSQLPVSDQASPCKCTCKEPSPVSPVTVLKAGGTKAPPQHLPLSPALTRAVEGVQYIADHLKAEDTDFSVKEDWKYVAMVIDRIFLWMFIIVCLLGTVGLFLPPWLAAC

mouse [9] = details: cited from earlier work; remark: listed apart in the source
5HT2C = 5HT2C (Homo sapiens, UniProt P28335); experiment: off-target radioligand binding assay; details: 10 μM
5HT1A = 5HT1A (Homo sapiens, UniProt P08908); experiment: off-target radioligand binding assay; details: 10 μM
DAD3 = DAD3 (Homo sapiens, UniProt P35462); experiment: off-target radioligand binding assay; details: 10 μM
SERT = SERT (Homo sapiens, UniProt P31645); experiment: off-target radioligand binding assay; details: 10 μM
α4β2*-nAChR in α5KO = α4β2*-nAChR in α5KO (Mus musculus, UniProt O70174+Q9ERK7); format: cell-based; details: for max (% nic) dopamine release, α4β2 in α5KO*: 10 μM (+) PHT or 100 μM (−) PHT compared to 10 μM nic response; for EC50: read-out: EC50 dopamine release, α4β2 in α5KO*, α5KO mice
Chain of α4β2*-nAChR in α5KO (O70174 31-629): as the sequence (O70174 31-629, further chain) above
Chain of α4β2*-nAChR in α5KO (Q9ERK7 26-501): as the sequence (Q9ERK7 26-501) above

α6β2*-nAChR [10] = target: T1, α6β2*-nAChR; format: cell-based; details: for max (% nic) dopamine release, sens α6β2: 10 μM (+) PHT or 100 μM (−) PHT compared to 10 μM nic response
α4β2*-nAChR [11] = details: rat striatal synaptosomes, cited from earlier work
α6β2*-nAChR [12] = details: read-out: Ki, striatal α6β2*-nAChR; monkey; cited from earlier work
α6β2*-nAChR [13] = details: rat striatal synaptosomes; cited from earlier work
α6β2*-nAChR [14] = details: monkey striatal synaptosomes; cited from earlier work
α4β2*-nAChR [15] = details: monkey striatal synaptosomes, cited from earlier work
α6β2*- and α4β2*-nAChRs = details: via activation of α6β2*- and α4β2*-nAChRs; cited from earlier work
[16] = percentage of the Emax for acetylcholine

## Pyrido[3,4]homotropane [(−)-PHT]
[1]
  activity at off site targets in 62 receptor/enzyme screen (NovaScreen): inactive
ICR mice [2]; all doses tested, s.c.
  induction of significant preference in the CPP test: ineffective
ICR mice [3]; pretreatment 0.05 mg/kg
  blockade of nicotine-induced CPP: completely preventing nicotine preference
DAD4
  activity in radioligand binding assay, DAD4: inactive
nAChRs
  Ki: 0.346 µM
κ opioid receptor
  activity in radioligand binding assay, κ opioid receptor: inactive
α4β2-nAChR
  activation of currents at α4β2-nAChR: did not activate currents
Mouse [4]
  activity in hypothermia test: inactive
Rat α3β4-nAChR
  antagonist selectivity for α3β4- relative to α4β2-nAChR: 3 fold
  antagonist selectivity for α3β4- relative to α7-nAChR: 11 fold
  antagonism (% of EC50 ACh remaining) α3β4: 32 ± 3%
  IC50: 33 ± 6 µM
DAD1
  activity in radioligand binding assay, DAD1: inactive
NET
  activity in radioligand binding assay, NET: inactive
Rat α7-nAChR
  antagonism (% of EC50 ACh remaining) α7: 84± 10%
  IC50: 353 ± 34 µM
5HT2A
  activity in radioligand binding assay, 5HT2A: inactive
α6β2*-nAChR in α5KO
  max (% nic) dopamine release, α6β2 in α5KO: 96%
  EC50: 2 µM
δ opioid receptor
  activity in radioligand binding assay, δ opioid receptor: inactive
α4β2*-nAChR [5]
  max (% nic) dopamine release, res α4β2: 17%
α6β2*-nAChR [6]
  Ki: 0.629 µM
DAD2
  activity in radioligand binding assay, DAD2: inactive
Mouse [7]
  activity in tail-flick test given intrathecally: inactive
Mouse [7]; mouse
  AD50, antagonism of nicotine-induced antinociception in the tail-flick test: 0.07 µg/kg
  antinociceptive (agonist) activity in tail-flick test: inactive
DAT
  activity in radioligand binding assay, DAT: inactive
Mouse [8]
  activity in locomotor-activity test: inactive
μ opioid receptor
  activity in radioligand binding assay, μ opioid receptor: inactive
Rat α4β2-nAChR
  antagonism (% of EC50 ACh remaining) α4β2: 41 ± 4%
  IC50: 99 ± 13 µM
Mouse [9]
  AD50, antagonism of antinociceptive effects of nicotine in the hot-plate test: 0.8 µg/kg
  antinociceptive (agonist) activity in hot-plate test: inactive
5HT2C
  activity in radioligand binding assay, 5HT2C: inactive
5HT1A
  activity in radioligand binding assay, 5HT1A: inactive
DAD3
  activity in radioligand binding assay, DAD3: inactive
SERT
  activity in radioligand binding assay, SERT: inactive
α4β2*-nAChR in α5KO
  max (% nic) dopamine release, α4β2 in α5KO*: 10%
  EC50: 0.7 µM
α6β2*-nAChR [10]
  max (% nic) dopamine release, sens α6β2: 109%

## Pyrido[3,4]homotropane [(+)-PHT]
[1]
  activity at off site targets in 62 receptor/enzyme screen (NovaScreen): inactive
ICR mice [2]; 3 mg/kg s.c., 15 min before conditioning
  CPP scores: significantly increased
ICR mice [3]; pretreatment 1 mg/kg
  preference scores in comparison to nicotine alone: significantly reduced
DAD4
  activity in radioligand binding assay, DAD4: inactive
nAChRs
  affinity relative to (−)-PHT for inhibition of [3H]epibatidine binding: 266 times
  Ki: 0.00129 µM
κ opioid receptor
  activity in radioligand binding assay, κ opioid receptor: inactive
α4β2-nAChR; read-out: EC50 at α4β2-nAChR
  EC50: 5.5 µM
α4β2-nAChR; versus full agonist acetylcholine (1 mM)
  intrinsic activity at α4β2-nAChR: 17%
Mouse [4]
  activity in hypothermia test: weak activity
Rat α3β4-nAChR
  antagonism (% of EC50 ACh remaining) α3β4: 93 ± 3%
  IC50: 242 ± 13 µM
Rat α3β4-nAChR; [16]
  agonist activity α3β4 Emax (% ACh): 8.4 % ACh and 8.4 ± 0.5 % ACh
Rat α3β4-nAChR; read-out: agonist activity α3β4 EC50, concentration–response curve
  EC50: 50 ± 6 µM
DAD1
  activity in radioligand binding assay, DAD1: inactive
NET
  inhibition of specific [125I]RTI-55 binding to the NET: 61%
Rat α7-nAChR
  antagonism (% of EC50 ACh remaining) α7: 87± 1%
  IC50: 720 ± 290 µM
5HT2A
  activity in radioligand binding assay, 5HT2A: inactive
α6β2*-nAChR in α5KO
  max (% nic) dopamine release, α6β2 in α5KO: 125%
  EC50: 0.2 µM
δ opioid receptor
  activity in radioligand binding assay, δ opioid receptor: inactive
α4β2*-nAChR [5]
  max (% nic) dopamine release, res α4β2: 33%
α4β2*-nAChR [5]; wild type mice
  potency relative to (−)-PHT at the α4β2*-nAChR (DA release EC50): 10 fold
α6β2*-nAChR [6]
  Ki: 0.028 µM
DAD2
  activity in radioligand binding assay, DAD2: inactive
Mouse [7]
  activity in tail-flick test given intrathecally: no antinociceptive activity
Mouse [7]; mouse
  antinociceptive (agonist) activity in tail-flick test: no antinociceptive activity
DAT
  activity in radioligand binding assay, DAT: inactive
Mouse [8]
  activity in locomotor-activity test: weak activity
μ opioid receptor
  activity in radioligand binding assay, μ opioid receptor: inactive
Rat α4β2-nAChR
  agonist potency at α4β2-nAChR compared to α3β4-nAChR (EC50 comparison): 12 fold
  antagonist selectivity for α4β2- relative to α3β4-nAChR (IC50 comparison): 15 fold
  antagonist selectivity for α4β2- relative to α7-nAChR (IC50 comparison): 45 fold
  antagonism (% of EC50 ACh remaining) α4β2: 17 ± 3%
  IC50: 16 ± 3 µM
Rat α4β2-nAChR; [16]
  agonist activity α4β2 Emax (% ACh): 4.6 % ACh and 4.6 ± 0.4 % ACh
Rat α4β2-nAChR; read-out: agonist activity α4β2 EC50, concentration–response curve
  EC50: 4 ± 1 µM
Mouse [9]
  antinociceptive (agonist) activity in hot-plate test: no antinociceptive activity
5HT2C
  activity in radioligand binding assay, 5HT2C: inactive
5HT1A
  activity in radioligand binding assay, 5HT1A: inactive
DAD3
  activity in radioligand binding assay, DAD3: inactive
SERT
  activity in radioligand binding assay, SERT: inactive
α4β2*-nAChR in α5KO
  max (% nic) dopamine release, α4β2 in α5KO*: 13%
  EC50: 2 µM
α6β2*-nAChR [10]
  max (% nic) dopamine release, sens α6β2: 94%
α6β2*-nAChR [10]; wild type mice
  potency relative to (−)-PHT at the α6β2*-nAChR (DA release EC50): 30 fold

## c1cnc2cc3c(cc2n1)[C@@H]1CNC[C@H]3C1 [varenicline, 6,7,8,9,10-Tetrahydro-6,10-methano-6H-pyyrazino[2,3-h][3]benzazepine]
α4β2*-nAChR [11]
  maximal efficacy at α4β2-nAChR: […]
α4β2*-nAChR [11]; read-out: EC50, α4β2*-nAChR-mediated [3H]DA release
  EC50: […]
α6β2*-nAChR [12]
  Ki: 0.00013 µM
α6β2*-nAChR [13]
  maximal efficacy at α6β2-nAChR: 49%
α6β2*-nAChR [14]
  Emax, α6β2*-nAChR: 13%
α4β2*-nAChR [15]
  Emax, α4β2*-nAChR: […]
α4β2*-nAChR [15]; read-out: EC50, α4β2*-nAChR-mediated [3H]DA-release
  EC50: […]

## Cc1ncccc1OC[C@@H]1CCCN1 [ABT-089, 2-Methyl-3-[(2S)-pyrrolidin-2-yl]methoxypyridine]
α6β2*- and α4β2*-nAChRs
  effect on in vitro striatal DA release: increases in vitro striatal DA release
